Measurements collected from several papers.
Target: Phosphatidylinositol 5-phosphate 4-kinase type-2 beta (PIP4K2B, Homo sapiens, UniProt P78356)
Residues used in one study (P78356 1-416): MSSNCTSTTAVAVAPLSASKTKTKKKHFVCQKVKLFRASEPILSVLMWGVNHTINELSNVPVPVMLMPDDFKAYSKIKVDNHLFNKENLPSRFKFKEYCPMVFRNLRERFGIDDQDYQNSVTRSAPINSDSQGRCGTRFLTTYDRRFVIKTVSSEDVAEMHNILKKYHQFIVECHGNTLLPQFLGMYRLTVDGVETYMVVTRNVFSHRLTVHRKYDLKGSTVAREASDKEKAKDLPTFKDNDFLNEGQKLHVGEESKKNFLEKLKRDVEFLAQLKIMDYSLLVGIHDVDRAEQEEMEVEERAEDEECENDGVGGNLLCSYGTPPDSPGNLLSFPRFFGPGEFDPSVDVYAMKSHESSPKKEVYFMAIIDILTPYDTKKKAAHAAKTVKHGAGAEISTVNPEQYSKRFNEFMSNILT

The remaining binding of `c1cnn2ncc(-c3ccnc(N4CCC45COC5)n3)c2c1` is reported as 58% (binding; 1 µM).
The remaining binding of `C[C@@H](c1ccc(-n2cnc3c(N)ncnc32)cc1)N1CCc2nn(C)c(Cc3ccccc3)c2C1=O` is reported as 69% (binding, competition with immobilised ligand; 0.1 µM).
With `COc1cnc(Nc2cccc(S(N)(=O)=O)c2)nc1N1CCN(c2ccccc2)C(=O)C1` the remaining binding was 100% (binding, competition with immobilised ligand; 1 µM).
`Nc1ncc2c(n1)-c1c([nH]c3ccc(C#CC4CC4)cc13)CCCC2` has a remaining binding of 86% (binding, competition with immobilised ligand; 1 µM).
`CC(=O)c1c(NS(C)(=O)=O)c2cc(-c3ccc(Cl)cc3)c(-c3ccc(Cl)cc3Cl)nc2n(C)c1=O` has a remaining binding of 65% (cell-free assay, competition with immobilised ligand; 1 µM).
For `CN(CCCC(F)(F)F)c1nccc(-c2cnn3ncccc23)n1`, the remaining binding was 57% (binding; 1 µM).
`O=C(c1ccc(Nc2nccc(-c3cc4ccccc4s3)n2)cc1)N1CCC(N2CCCC2)CC1` has a remaining binding of 11% (binding, competition with immobilised ligand; 1 µM).
`Cc1cc(C)c(-n2ccn3nc(-c4cccnc4)cc23)cc1NC(=O)c1cc(C#N)cc(S(F)(F)(F)(F)F)c1` gave a remaining binding of 52.2% (cell-free assay, competition with immobilised ligand; 0.1 µM).
`c1cncc(-c2cccc(Nc3nccc(NC4CCCCC4)n3)c2)c1` gave a remaining binding of 27% (binding, competition with immobilised ligand; 10 µM).
For `NS(=O)(=O)c1cc(NC(=O)Cc2ccccc2)ccc1Oc1cccc(Cl)c1`, the remaining binding was 89% (cell-free assay, competition with immobilised ligand; 1 µM).
With `N[C@H]1CCN(c2nccc(-c3cnn4ncccc34)n2)C1` the remaining binding was 100% (binding; 1 µM).
With `O=C(c1ccc(Nc2ncc(Cl)c(-c3ccc(Cl)s3)n2)cc1)N1CCC(N2CCCC2)CC1` the remaining binding was 1.9% (binding, competition with immobilised ligand; 1 µM).
`COc1ncc2cc3ccccc3nc2c1C#N` gave a remaining binding of 100% (cell-free assay, competition with immobilised ligand; 5 µM).
For `C[C@@H](c1cccc(C#N)c1)n1cc(Cl)cc(C(N)=O)c1=N`, the remaining binding was 73% (cell-free assay, competition with immobilised ligand; 1 µM).
`Cc1nc(NC(=O)N2CCC[C@H]2C(N)=O)sc1-c1ccnc(C(C)(C)C(F)(F)F)c1` gave a remaining binding of 100% (binding, competition with immobilised ligand; 10 µM).
For `COc1ccnn2ncc(-c3ccnc(N(C)C)n3)c12`, the remaining binding was 100% (binding; 1 µM).
With `O=C(NCCCN1CCOCC1)c1ccc(Nc2nccc(-c3cc4ccccc4s3)n2)cc1` the remaining binding was 11% (binding, competition with immobilised ligand; 1 µM).
`Cc1c(NC(=O)c2cc(C(N)=O)nc3cc(F)ccc23)c(C(F)(F)F)nn1Cc1ccc(C(C)(C)C)cc1` has a remaining binding of 91% (cell-free assay, competition with immobilised ligand; 1 µM).
The remaining binding of `CN(C)c1nccc(-c2cnc3ncccn23)n1` is reported as 100% (binding; 1 µM).
For `Cc1nc(N2CC[C@@H](O)C2)ncc1-c1cc(C(F)(F)F)cc2[nH]ncc12`, the remaining binding was 100% (cell-free assay, competition with immobilised ligand; 1 µM).
With `F[C@@H]1CCN(c2nccc(-c3cnn4ncccc34)n2)C1` the remaining binding was 79% (binding; 1 µM).
`O=C(Nc1c[nH]nc1C(=O)NC1CCNCC1)c1cc(F)cc(F)c1` gave a remaining binding of 88% (binding, competition with immobilised ligand; 1 µM).
With `CN(C)c1nccc(-c2cnn3ncccc23)n1` the remaining binding was 100% (binding; 1 µM).
With `C[C@@]1(Cc2ccc(C#N)cc2)C(=O)N(c2cc(Cl)cc(Cl)c2)c2ncc(C(=O)NC3(c4nc(C5CCC5)no4)CC3)n21` the remaining binding was 97% (cell-free assay, competition with immobilised ligand; 1 µM).
